Screening results from PubChem.
A selection: hits, their analogues and other compounds. The true share with any hit is near 9.4%.
Beta apoptosis = blocks beta cell apoptosis; 300,000 compounds, 0.8% hits; protection from apoptosis, % (concentration not given with the values); INS-1E cytokine-induced death, ATP luminescence, 48 h; percent of positive-control rescue, neutral wells zero; AID 435005;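 active means Every replicate reaches about 75%, or at least half do and their mean reaches it too, limit read from the data; inconclusive means At least half of replicates reach the limit but their mean does not; inactive means Under half of replicates reach the limit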;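 further: 0% = cytokine-treated negative control wells and 100% = positive control rescue; higher means more ATP so stronger rescue from cytokine killing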
Lmaj promast = reduces viability of Leishmania major promastigotes. 200,000 compounds, 9% hits. resazurin fluorescence viability. inhibition, % at 10 µM; in the data active means inhibition above about 50%;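 further: promastigotes grown with compound for 44 hours at 28 °C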
SKKanGAS inh = SKKanGAS growth inhibition | S. pyogenes SKKanGAS, kanamycin growth, BacTiter-Glo, 6 h | inhibition, % at 7.5 µM | 300,000 compounds, 1.3% hits;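 active means mean replicate score, as percent of positive control median, at least 50; inconclusive means mean below 50 but one replicate at or above 50; inactive means mean and every replicate below 50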;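 further: strain carries kanamycin resistance gene driven by streptokinase promoter and grows in 40 µg/ml kanamycin; loss of luminescence reflects streptokinase promoter inhibition or plain growth inhibition; 0% = median of DMSO wells and 100% = positive control at its reference dose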
T cruzi repl = T. cruzi replication inhibition. T. cruzi beta-gal in NIH3T3, luminescence, 90 h. 300,000 compounds, 1.4% hits. AID 1885. inhibition, % (no concentration beside the values);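 active means mean inhibition across valid replicates above about 55%, limit read from the data; inconclusive means mean below that limit but half or more replicates reach it; inactive means mean below it, under half of replicates reach it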;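 further: signal also drops with host cell toxicity which is not excluded here; 0% = plate median of DMSO wells and 100% = zero luminescence signal; higher percent means less beta-gal luminescence so fewer parasites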
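System: Mouse NIH/3T3 fibroblasts infected with β-gal-expressing T. cruzi Tulahuen C4 | Quantity: NIH/3T3 cells, 5,000 per well | Reagent: 5000 reporter trypomastigotes per well | Dosing: Compound pinned at 50 nL/well, DMSO | Schedule: 3 h host attachment, then at least 90 h co-culture | Detection: GalScreen luminescence, 60 min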
CSC inhib = cancer stem cell inhibition. cancer stem cell-like cells viability, luminescence. inhibition, % at 7.5 µM. 300,000 compounds, 1.1% hits. AID 2717; in the data active means inhibition above about 75%; inconclusive means no clear call, values can overlap the other calls; tested in HMLE shEcad cells
Mdm2-MdmX inh = disrupts the human Mdm2-MdmX interaction | O15151+Q00987 | inhibition, % at 8 µM | SaOS-2 split-luciferase Mdm2/MdmX complementation, luminescence | 330,000 compounds, 3% hits;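 active means inhibition of at least 50% at 8 µM in the primary screen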
Target sequence (O15151 whole entry, looked up): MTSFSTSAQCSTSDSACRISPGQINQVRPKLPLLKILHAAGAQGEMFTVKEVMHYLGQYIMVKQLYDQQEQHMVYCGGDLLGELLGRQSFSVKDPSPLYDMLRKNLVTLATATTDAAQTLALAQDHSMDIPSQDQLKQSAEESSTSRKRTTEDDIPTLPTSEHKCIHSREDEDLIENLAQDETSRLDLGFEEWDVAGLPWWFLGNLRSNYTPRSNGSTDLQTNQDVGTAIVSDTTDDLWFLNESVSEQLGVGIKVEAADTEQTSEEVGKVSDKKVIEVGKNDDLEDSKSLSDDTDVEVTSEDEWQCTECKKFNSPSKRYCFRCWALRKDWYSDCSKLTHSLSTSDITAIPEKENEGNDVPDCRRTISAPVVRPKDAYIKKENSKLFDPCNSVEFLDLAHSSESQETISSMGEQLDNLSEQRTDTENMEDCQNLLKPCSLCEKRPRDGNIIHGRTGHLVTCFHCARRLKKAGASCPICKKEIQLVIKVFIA
Target sequence (Q00987 whole entry, looked up): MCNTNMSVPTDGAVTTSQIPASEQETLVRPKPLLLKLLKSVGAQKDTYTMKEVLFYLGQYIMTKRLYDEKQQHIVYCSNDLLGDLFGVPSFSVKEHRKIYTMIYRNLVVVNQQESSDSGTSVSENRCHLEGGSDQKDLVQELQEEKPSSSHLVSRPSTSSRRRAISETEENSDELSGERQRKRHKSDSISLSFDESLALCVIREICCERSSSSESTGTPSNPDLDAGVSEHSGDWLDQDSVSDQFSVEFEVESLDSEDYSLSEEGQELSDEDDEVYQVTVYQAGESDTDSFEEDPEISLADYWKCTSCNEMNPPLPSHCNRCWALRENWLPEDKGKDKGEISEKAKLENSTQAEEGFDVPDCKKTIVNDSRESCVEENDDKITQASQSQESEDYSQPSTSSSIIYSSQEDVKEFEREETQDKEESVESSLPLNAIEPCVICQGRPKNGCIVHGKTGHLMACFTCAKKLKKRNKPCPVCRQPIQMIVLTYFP
Numbers without * were called inactive; ? = inconclusive; . = no result given.

SMILES	Beta apoptosis	Lmaj promast	SKKanGAS inh	T cruzi repl	CSC inhib	Mdm2-MdmX inh
O=[N+]([O-])c1ccc(CNC2CCCc3ccccc32)cc1 (stereo unspecified)	-13	83*	3	18	6	3
O=C(Nc1ccc(C(=O)NCc2ccc(F)cc2)cc1)C1=CSCCO1	.	.	51*	-13	-1	-23
CCNc1nc(CC)nc2c1oc1ccccc12	-2	57*	6	7	5	-8
COc1ccc(-n2c(Cc3ccccc3)nnc2SCc2ccc([N+](=O)[O-])cc2)cc1	2	7	2	13	17	5
O=C(N/N=C/c1c[nH]c2ccccc12)C1CC1(c1ccccc1)c1ccccc1 (stereo unspecified)	13	17	60*	2	79*	1
O=C(Oc1ccc(F)cc1)c1cccnc1	-6	.	-3	-9	8	4
O=C(Cn1ncc(Cl)c(Cl)c1=O)c1ccc(Cl)cc1	-35	76*	-3	75*	49	.
COc1ccc(OC)c(C(=O)CSc2nccc(-c3ccc(Br)cc3)n2)c1	-8	-1	-1	29	79*	23
CSCCC(NC(=O)c1ccccc1Cl)C(=O)Nc1cccc(S(=O)(=O)N2CCCC2)c1 (stereo unspecified)	-4	.	-3	9	-10	15
COc1ccc(Cn2c(=O)[nH]c3cc(C(=O)NCCCOC(C)C)ccc3c2=O)cc1	2	6	-5	5	-8	6
COc1ccc(C(=O)N2CCN(C(=O)Cc3ccccc3)CC2)cc1	0	-8	3	-7	-7	-2
COc1ccc2c(c1OC)C(=O)N1C2SC(C)(C)[C@H]1C(=O)NC1CC1 (stereo partly specified)	-2	.	0	1	-9	7
O=C(OCC1OC2C(Oc3nc(=O)ccn32)C1O)c1ccccc1 (stereo unspecified)	2	-6	1	5	-8	5
CCn1c(NC(=S)Nc2ccccc2)nc2ccccc21	.	84*	35	65*	13	-11
CCCCOc1ccc(N2C(=O)CC(NCc3ccncc3)C2=O)cc1 (stereo unspecified)	-1	-4	-6	-3	-16	-22
O=C(CNC(=O)c1cccc(F)c1)N/N=C/c1cc(Br)ccc1OC(=O)/C=C/c1ccco1	.	84*	14	31	.	.
CC(C(=O)OCC(=O)c1cccc([N+](=O)[O-])c1)N1C(=O)C2C3C=CC(C3)C2C1=O (stereo unspecified)	-8	.	0	-4	-12	29
Cc1n[nH]c(C)c1CCOc1ccc(C(C)C)cc1	9	8	96*	12	.	-33
C=CCSc1nnc(CCc2ccccc2)n1N	.	.	.	.	.	15
CCN(CC)S(=O)(=O)c1cc(NC(=O)C(C)N2CCN(Cc3ccc4c(c3)OCO4)CC2)ccc1C (stereo unspecified)	-1	88*	-1	?	35	37
O=C(O)CCc1[nH]c2ccccc2c1Sc1ccccc1	-1	.	6	-10	13	-4
Cc1cccc(Nc2nc(N)nc(CN3CCN(c4ccc(F)cc4)CC3)n2)c1	-4	12	65*	-8	1	34
CN=C1S/C(=C\c2cccc(Cl)c2Cl)C(=O)N1C	-10	.	-5	5	8	13
CC(C)N=C1NN=C(c2ccc(Cl)c(Cl)c2)CS1	.	30	44	12	.	-188
O=C(NNS(=O)(=O)c1ccccc1)c1cccc([N+](=O)[O-])c1	-7	.	-4	-2	-21	0
SMILES	Beta apoptosis	Lmaj promast	SKKanGAS inh	T cruzi repl	CSC inhib	Mdm2-MdmX inh
Cc1cc(C)c(C2=CC(c3ccccc3)n3ncnc3N2)cc1C (stereo unspecified)	-4	.	13	-12	-6	15
CCCCn1c2ccc(F)cc2c2nnc(SCCN3CCCCC3)nc21	.	.	0	59*	.	-6
Cc1ccc(C(=O)Nc2ccc(CN3CCCCC3)cc2)c(C)c1	6	74*	4	0	2	-7
O=C(CN1C(=O)NC2(CCCC2)C1=O)OCCOc1cccc(Br)c1	-7	.	-4	-32	31	21
O=C(OCCOc1ccccc1F)c1cccc(S(=O)(=O)N2CCOCC2)c1	-4	.	.	.	.	-29
CC(C)n1cc(/C=N\NC(=O)c2cc3c(ccc4ccccc43)o2)c2ccccc21	.	97*	.	.	.	.
Clc1ccc(Cn2ncc3c(N4CCCCC4)ncnc32)cc1	0	2	-4	5	-4	14
CCN(CC(=O)N1CCN(Cc2ccccc2)CC1)S(=O)(=O)c1ccc(C)cc1	-1	.	15	2	-4	20
O=C(CC1C(=O)NCCN1Cc1ccc(F)c(F)c1)NCCCn1ccnc1 (stereo unspecified)	1	-3	-4	-23	3	12
COc1cc(/C=N/NC(=O)c2cc(-c3ccc4c(c3)OCO4)n[nH]2)ccc1O	42	21	13	6	75*	-4
CN(C)c1ccc(CN(C(=O)c2ccc(Cl)c([N+](=O)[O-])c2)C2CCS(=O)(=O)C2)cc1 (stereo unspecified)	-6	.	3	-6	-3	24
O=C(CN1CCc2ccccc2C1)Nc1ccccc1N1CCCCCC1	.	31	86*	35	0	-23
COc1cc(/C=N/NC(=O)c2ccc(CN(C)S(=O)(=O)c3ccc(C)cc3)cc2)ccc1O	8	-6	2	2	78*	18
COc1cc(C)ccc1OCCOc1cc(C)ccc1Cl	.	-6	4	10	12	-3
COc1ccccc1C(=O)NCCC(=O)N1CCN(c2cccc(C(F)(F)F)c2)CC1	-11	.	-16	-5	3	2
COC(C[C@@H]1O[C@@H]1[C@H](O)COCc1ccccc1)OC	-4	.	.	.	-7	-10
CC(=O)Nc1nnc(S(=O)(=O)N2CCN(c3ccc([N+](=O)[O-])cc3Cl)CC2)s1	2	.	55*	11	-9	11
COc1ccc(F)cc1C(=O)C1CCCN(Cc2cccn2-c2cccnc2)C1 (stereo unspecified)	11	74*	2	43	9	27
O=C(NC(=S)Nc1ccc(Oc2ccccc2)cc1)c1ccc(Cl)cc1	-8	0	8	62*	59	24
CCN(CC)c1ccc(/C=C(\C#N)c2ccccn2)cc1	28	12	6	16	78*	-51
COCCNCCCOc1ccc(Br)cc1Cl	2	81*	2	14	11	19
Cc1cc2c(NC(=O)Nc3ccc(C(F)(F)F)cc3)cccc2nn1	13	.	13	69*	-9	35
Cc1cccc(Oc2cc(NC(=O)Cn3cnc([N+](=O)[O-])n3)cc([N+](=O)[O-])c2)c1	-2	100*	.	.	32	.
O=C(CNC(=O)c1ccc(N2C(=O)c3ccccc3C2=O)cc1)OCC(=O)c1ccccc1	-2	62*	3	-12	-3	10
O=C(CNS(=O)(=O)c1cccc(Br)c1)NCC1CCCCC1	-2	.	-10	-10	-6	4
